# Screening results (PubChem BioAssay)
# MrgX1 allo act = allosterically activates human MrgX1 receptor signaling. 310,000 compounds, 0.63% hits. AID 588675. B-score at 10 µM. MrgX1-HEK293, Fluo-4 calcium flux, FDSS; active compounds read high;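 active = plate-corrected calcium response at least 3 library SD above typical, normal starting fluorescence, not activating the receptor alone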;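 note: compound read alongside a low EC10 to EC30 dose of BAM8-22 agonist; peak minus trough fluorescence over baseline measured at the second addition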
# Target sequence (Q96LB2 whole entry, looked up): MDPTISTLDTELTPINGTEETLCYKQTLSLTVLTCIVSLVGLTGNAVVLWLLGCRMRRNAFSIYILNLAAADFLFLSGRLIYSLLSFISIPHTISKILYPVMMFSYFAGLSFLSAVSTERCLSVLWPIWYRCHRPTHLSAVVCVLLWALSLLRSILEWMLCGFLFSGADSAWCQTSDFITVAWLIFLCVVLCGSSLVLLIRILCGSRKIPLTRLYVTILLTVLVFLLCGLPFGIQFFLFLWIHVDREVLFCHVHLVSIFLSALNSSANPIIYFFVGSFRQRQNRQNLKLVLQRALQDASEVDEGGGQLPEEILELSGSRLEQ
# RGS4 pot = RGS4 potentiation or activation | HEK293 M3R/inducible RGS4, carbachol calcium flux Fluo4; active compounds read low | B-score at 10 µM | 310,000 compounds, 0.92% hits;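 active = B-score of the integrated calcium signal more than 4 SD below the library mean, with starting fluorescence not abnormally high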;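 note: negative B-score means reduced calcium response which marks RGS4 activation or potentiation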
#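 Test system: HEK293 cells with stable M3R and inducible RGS4; also added: carbachol at ECmax as muscarinic agonist stimulus; schedule: dye loading 30 min 37 °C, buffer rest 30 min RT; technique: kinetic calcium fluorescence imaging with Fluo4-AM dye, 2 µM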
# MrgX1 antagonist = blocks BAM8-22 activation of human MrgX1 receptor. MRGX1-HEK293 calcium flux, Fluo-4, BAM8-22 antagonism; active compounds read low. 310,000 compounds, 1.3% hits. B-score at 10 µM;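 active = calcium-response B-score plate-corrected more than 3 library SD below zero, starting fluorescence within 5 deviations, no agonist response on first addition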;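 note: peak minus trough fluorescence over baseline after final BAM8-22 challenge near maximal dose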
# MrgX1 ag = agonists of human MrgX1 receptor. Q96LB2. MrgX1-HEK293 cells, Fluo-4 calcium fluorescence, agonist mode; active compounds read high. B-score at 10 µM. 310,000 compounds, 0.44% hits;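 active = calcium response B-score plate-corrected fluorescence ratio at least 3 library SD, with starting fluorescence B-score inside 5 SD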
#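 Material: HEK293 cells stably expressing human MrgX1 receptor | Quantity: 15,000 cells per well | Times: Cells plated overnight, dye loaded 0.5 h 37 °C, 0.5 h room temperature | Measured by: Kinetic Fluo-4 NW fluorescence of intracellular calcium | Control set: Positive and negative controls per plate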
# RGS4 block = human RGS4 inhibition. P49798. HEK293 M3R/RGS4 inducible, Fluo-4 calcium flux; active compounds read high; triggered by carbachol at its EC20. B-score at 10 µM. 310,000 compounds, 0.45% hits. AID 463165;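 active = B-score, a plate-corrected calcium signal, over three deviations above library mean, with baseline fluorescence within five deviations of library mean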;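 note: RGS4 expression induced by doxycycline in cells with stable M3 receptor; B-score is computed from the integrated fluorescence ratio over baseline after carbachol; higher B-score means a larger calcium signal and so more RGS4 inhibition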
# Target sequence (P49798 whole entry, looked up): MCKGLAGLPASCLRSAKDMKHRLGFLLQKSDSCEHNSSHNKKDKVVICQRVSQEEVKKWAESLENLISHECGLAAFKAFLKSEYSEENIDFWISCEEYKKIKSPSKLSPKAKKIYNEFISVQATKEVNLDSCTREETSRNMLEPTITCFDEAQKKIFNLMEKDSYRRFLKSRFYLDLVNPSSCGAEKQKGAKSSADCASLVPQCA
# RGS4 inh valid = validation of RGS4 inhibitors; shares compounds with RGS4 block; HEK293 M3R/RGS4, carbachol calcium Fluo-4 fluorescence; carbachol added at its EC20; 0 = buffer wells, 100 = carbachol control; calcium response, % at 10 µM; 1,700 compounds, 65% hits;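 active = duplicate-averaged calcium response above the buffer-only control mean plus 5 SD of those controls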;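 note: integrated fluorescence ratio F max minus min over baseline F0; higher response in RGS4-induced cells means RGS4 inhibition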
# RGS4 uninduced = checks RGS4 inhibitor effects in non-induced HEK293 M3R cells; shares compounds with RGS4 block; carbachol calcium Fluo-4; submaximal (EC20) carbachol stimulus; buffer wells 0%, carbachol control wells 100%; activity (percent), % at 10 µM; 1,900 compounds, 20% hits; AID 493000; call rule not given here;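 note: RGS4 induction absent so cells express M3R without RGS4; higher means more calcium signal and flags a non-specific hit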
# RGS4 inh ctr2 = second counter-screen for RGS4 inhibitors: non-induced cells without carbachol; HEK293 M3R/RGS4 non-induced, Fluo-4 calcium, no carbachol; normalised: buffer wells 0%, carbachol wells 100%; 1,900 compounds, 22% hits; calcium response (agonist-mode artifact), % at 10 µM; AID 493001; shares compounds with RGS4 block;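 active = duplicate-averaged calcium rise in uninduced cells above buffer wells' mean plus 5 SD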
# * hit, by the source's call; i = inactive; nt = no result shown. Hits are enriched below; roughly 3.5% of the tested compounds scored in any of these assays.
SMILES,MrgX1 allo act,RGS4 pot,MrgX1 antagonist,MrgX1 ag,RGS4 block,RGS4 inh valid,RGS4 uninduced,RGS4 inh ctr2
Fc1ccccc1COc1ccc(C(=S)N2CCCC2)cc1,i,i,i,i,i,nt,nt,nt
O=C(Nc1ccncc1)c1cc(-c2cccc(Br)c2)nc2ccccc12,i,i,i,i,i,nt,nt,nt
CCN(Cc1ccccc1)C(c1cccs1)c1nnnn1C1CCCCC1 (centres undefined),i,i,i,i,i,nt,nt,nt
CCOC(=O)Nc1ccc2c(CN3CCN(S(=O)(=O)c4ccccc4)CC3)cc(=O)oc2c1,i,i,i,i,i,nt,nt,nt
COc1ccc(Nc2cnn(-c3nc4ccccc4s3)c(=O)c2Cl)cc1,i,i,i,i,4.7*,11%*,i,i
N#CC1=C(N)Oc2c(O)cc3ccccc3c2C1c1ccsc1 (centres undefined),i,i,i,i,14*,40%*,33%*,i
Cc1c(Cl)ccc2sc(NC(=O)C3CC3)nc12,i,i,i,i,6.2*,8.0%*,i,i
Cc1ccc(CCNC(=O)c2nnn(-c3cccc(C)c3)c2N)cc1,i,i,i,i,i,nt,nt,nt
CC(=O)c1cccc(NC(=O)CSc2ncc(C(=O)Nc3ccccc3)c(=O)n2C)c1,i,i,i,i,i,nt,39%*,i
O=C(O)c1ccc(N2CCN(c3ccc(Cl)cc3)CC2)c([N+](=O)[O-])c1,i,i,i,i,5*,7.5%*,i,i
COc1ccc(-c2csc(NC(=O)c3c(OC)cccc3OC)n2)cc1,i,i,i,i,5.5*,16%*,30%*,i
CNc1nc(N)c([N+](=O)[O-])c(Nc2ccccc2OC)n1,i,i,i,i,11*,12%*,44%*,i
COCc1c(C#N)c(NCCc2ccc(F)cc2)nc(C)c1[N+](=O)[O-],i,i,i,i,i,nt,nt,nt
CCOc1ccccc1NC(=O)c1cccc(NC(=O)CC(c2ccccc2)c2ccccc2)c1,i,i,i,i,11*,30%*,36%*,16%*
COc1ccc2nc(SCC(=O)Nc3cc(OC)c(OC)cc3C(=O)O)c(C)cc2c1,i,i,i,i,i,nt,nt,nt
CCc1cc(-c2n[nH]c(C)c2-c2nc(C)cs2)c(O)cc1OC,i,i,i,i,5.3*,9.5%*,i,i
Cc1nc2scc(C)n2c(=O)c1S(=O)(=O)Nc1ccc(N2CCOCC2)cc1,i,i,i,i,i,nt,nt,nt
Cc1cc(Nc2ccccc2)nc(NCc2ccccc2)n1,i,i,i,i,i,nt,nt,nt
O=C(CCc1ccccc1)Oc1ccccc1[N+](=O)[O-],i,i,i,i,i,nt,nt,nt
COc1cc2c(cc1OC)C(CSc1ccccc1C(=O)O)=NC(C)(C)C2,i,i,i,i,5.6*,9.5%*,i,i
CC(Sc1ncnc2sccc12)C(=O)Nc1ccc(C(N)=O)cc1 (centres undefined),i,i,i,i,i,nt,nt,nt
CC(CC(=O)Nc1ccc(S(=O)(=O)Nc2ncccn2)cc1)c1ccccc1 (centres undefined),i,i,i,i,i,i,i,i
C=C(C)CN(CC)C(=O)CC1C(=O)NCCN1C (centres undefined),i,i,i,i,i,nt,nt,nt
COCCNC(=O)C(c1ccccc1F)N(C(=O)C(=O)NC1CCCC1)C1CCCCC1 (centres undefined),i,i,i,i,i,nt,nt,nt
O=C(N/N=C/c1ccc(OC2CSC2)cc1)c1ccccc1,i,i,i,i,i,nt,nt,nt
SMILES,MrgX1 allo act,RGS4 pot,MrgX1 antagonist,MrgX1 ag,RGS4 block,RGS4 inh valid,RGS4 uninduced,RGS4 inh ctr2
O=C(Oc1ccccc1)c1cccnc1Oc1ccccc1,i,i,i,i,5*,i,i,i
CC(=O)C1=C(C)NC(=S)NC1c1cccc([N+](=O)[O-])c1 (centres undefined),6.5*,i,i,i,i,nt,i,i
CCc1ccccc1-n1ncc(C(=O)Nc2ccccc2OC)c1C,i,i,i,i,7.4*,i,i,32%*
O=C1C=CC(=O)N1c1ccc(O)cc1,i,i,i,i,14*,75%*,72%*,14%*
CSc1cccc(CN2CCC(CCC(=O)NC3CC3)CC2)c1,i,i,i,i,i,nt,nt,nt
CC(=O)c1cccc(NC(=O)CN(C)S(=O)(=O)c2cccc3nsnc23)c1,i,i,i,i,i,nt,nt,nt
COc1ccc(C2(c3ccc(O)cc3O)CC(c3ccccc3Cl)NC(=S)N2)cc1 (centres undefined),i,i,i,i,10*,36%*,i,i
CN(C)CCCn1c2c(c(SCC(=O)Nc3ccc4c(c3)OCO4)nc1=O)CCC2,i,i,i,i,i,nt,nt,nt
CCSc1nc(N)c(C#N)c(-c2ccco2)c1C#N,i,i,i,i,6.5*,7.0%*,i,i
Cc1nc(N2CCOCC2)nc(OCCN(C)C)c1[N+](=O)[O-],i,i,i,i,i,nt,nt,nt
Cc1cc(C(=O)Nc2ccccc2C(=O)O)oc1C,i,i,i,i,i,nt,nt,nt
CCOc1ccc(S(=O)(=O)NCCC(=O)OCC(=O)c2ccc[nH]2)cc1,i,i,i,i,i,nt,nt,nt
CN(Cc1cccc(Cl)c1)C(=O)C1CSC2(C)CCC(=O)N12 (centres undefined),i,i,i,i,i,nt,nt,nt
CC(=O)Nc1scc(C)c1-c1nc2ccccc2s1,i,i,i,i,i,nt,nt,nt
Cc1cc(C)c2nc(SCC(=O)NNC(=O)c3ccco3)c(C)cc2c1,i,i,i,i,i,nt,nt,nt
